Assay results taken from ChEMBL document CHEMBL3425486, “Lathyrol diterpenes as modulators of P-glycoprotein dependent multidrug resistance: structure-activity relationship studies on Euphorbia factor L3 derivatives” (J Med Chem, 2015).

What was measured:
[1] = molecular target: T1, ATP-dependent translocase ABCB1 (Homo sapiens, UniProt P08183); test: Inhibition of P-gp in human MCF7/ADR cells assessed as forward scatter count of cells at 2 uM pre-treated for 1 hr at 37 degC followed by incubation with Rh123 for 1 hr by flow cytometry (reference value: 142.5 No unit); type: cell-based; conditions: nci/adr-res
[2] = molecular target: T1, ATP-dependent translocase ABCB1; test: Inhibition of P-gp in human MCF7/ADR cells assessed as mean fluorescence intensity of cells at 20 uM pre-treated for 1 hr at 37 degC followed by incubation with Rh123 for 1 hr by flow cytometry (reference value: 108.1 +/- 43.9 No unit); type: cell-based; conditions: nci/adr-res
[3] = molecular target: T1, ATP-dependent translocase ABCB1; test: Inhibition of P-gp in human MCF7/ADR cells assessed as peak fluorescence intensity of cells at 2 uM pre-treated for 1 hr at 37 degC followed by incubation with Rh123 for 1 hr by flow cytometry (reference value: 87.3 No unit); type: cell-based; conditions: nci/adr-res
[4] = molecular target: T1, ATP-dependent translocase ABCB1; test: Inhibition of P-gp in human MCF7/ADR cells assessed as side scatter count of cells at 20 uM pre-treated for 1 hr at 37 degC followed by incubation with Rh123 for 1 hr by flow cytometry (reference value: 100.6 No unit); type: cell-based; conditions: nci/adr-res
[5] = Cytotoxicity against human MCF7/ADR cells assessed as reduction in cell viability after 48 hrs by SRB colorimetric assay; type: functional, cell-based; conditions: NCI/ADR-RES
In short: (§1)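 MCF-7 from ATCC and its stepwise ADR-selected resistant subline, grown in RPMI-1640 with 10% FBS and penicillin/streptomycin at 37 °C, 5% CO2. 1 × 10^4 cells/well exposed to graded compound concentrations for 48 h. Cells fixed with 10% TCA, stained with 0.4% SRB in 1% acetic acid, dye extracted with 10 mM Tris base, OD read at 490 nm. Taxol positive control.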

[6] = molecular target: T1, ATP-dependent translocase ABCB1; test: Inhibition of P-gp in human MCF7/ADR cells assessed as side scatter count of cells at 10 uM pre-treated for 1 hr at 37 degC followed by incubation with Rh123 for 1 hr by flow cytometry (reference value: 100.6 No unit); type: cell-based; conditions: nci/adr-res
[7] = molecular target: T1, ATP-dependent translocase ABCB1; test: Inhibition of P-gp in human MCF7/ADR cells assessed as forward scatter count of cells at 10 uM pre-treated for 1 hr at 37 degC followed by incubation with Rh123 for 1 hr by flow cytometry (reference value: 142.5 No unit); type: cell-based; conditions: nci/adr-res
[8] = molecular target: T1, ATP-dependent translocase ABCB1; test: Inhibition of P-gp in human MCF7/ADR cells assessed as mean fluorescence intensity of cells at 10 uM pre-treated for 1 hr at 37 degC followed by incubation with Rh123 for 1 hr by flow cytometry (reference value: 108.1 +/- 43.9 No unit); type: cell-based; conditions: nci/adr-res
[9] = system: NCI/ADR-RES; test: Inhibition of P-gp in human MCF7/ADR cells assessed as reversal of multidrug resistance at 10 uM by measuring ratio of EC50(adriamycin)/EC50(adriamycin + compound) after 48 hrs by SRB colorimetric assay; type: cell-based
[10] = molecular target: T1, ATP-dependent translocase ABCB1; test: Inhibition of P-gp in human MCF7/ADR cells assessed as peak fluorescence intensity of cells at 20 uM pre-treated for 1 hr at 37 degC followed by incubation with Rh123 for 1 hr by flow cytometry (reference value: 87.3 No unit); type: cell-based; conditions: nci/adr-res
[11] = system: MCF7; test: Cytotoxicity against human MCF7 cells assessed as reduction in cell viability after 48 hrs by SRB colorimetric assay; type: functional, cell-based; conditions: MCF7, 48 h; in short: as §1
[12] = molecular target: T1, ATP-dependent translocase ABCB1; test: Inhibition of P-gp in human MCF7/ADR cells assessed as mean fluorescence intensity of cells pre-treated for 1 hr at 37 degC followed by incubation with Rh123 for 1 hr by flow cytometry; type: cell-based; conditions: nci/adr-res
[13] = molecular target: T1, ATP-dependent translocase ABCB1; test: Inhibition of P-gp in human MCF7/ADR cells assessed as mean fluorescence intensity of cells at 2 uM pre-treated for 1 hr at 37 degC followed by incubation with Rh123 for 1 hr by flow cytometry (reference value: 108.1 +/- 43.9 No unit); type: cell-based; conditions: nci/adr-res
[14] = molecular target: T1, ATP-dependent translocase ABCB1; test: Inhibition of P-gp in human MCF7/ADR cells assessed as peak fluorescence intensity of cells at 10 uM pre-treated for 1 hr at 37 degC followed by incubation with Rh123 for 1 hr by flow cytometry (reference value: 87.3 No unit); type: cell-based; conditions: nci/adr-res
[15] = molecular target: T1, ATP-dependent translocase ABCB1; test: Inhibition of P-gp in human MCF7/ADR cells assessed as side scatter count of cells at 2 uM pre-treated for 1 hr at 37 degC followed by incubation with Rh123 for 1 hr by flow cytometry (reference value: 100.6 No unit); type: cell-based; conditions: nci/adr-res
[16] = molecular target: T1, ATP-dependent translocase ABCB1; test: Inhibition of P-gp in human MCF7/ADR cells assessed as reversal of multidrug resistance by measuring relative enhancement intensity for adriamycin-induced cytotoxicity at 10 uM after 48 hrs by SRB colorimetric assay; type: cell-based; set-up: scale not given: the % may be the effect or the level left; conditions: nci/adr-res
[17] = molecular target: T1, ATP-dependent translocase ABCB1; test: Inhibition of P-gp in human MCF7/ADR cells assessed as forward scatter count of cells at 20 uM pre-treated for 1 hr at 37 degC followed by incubation with Rh123 for 1 hr by flow cytometry (reference value: 142.5 No unit); type: cell-based; conditions: nci/adr-res
[18] = Inhibition of P-gp in human MCF7/ADR cells assessed as reversal of multidrug resistance at 10 uM by measuring EC50 for adriamycin-induced cytotoxicity after 48 hrs by SRB colorimetric assay; conditions: nci/adr-res
[19] = Lipophilicity, log P of the compound; type: physicochemical; conditions: octanol/water

T1 sequence (P08183 whole entry): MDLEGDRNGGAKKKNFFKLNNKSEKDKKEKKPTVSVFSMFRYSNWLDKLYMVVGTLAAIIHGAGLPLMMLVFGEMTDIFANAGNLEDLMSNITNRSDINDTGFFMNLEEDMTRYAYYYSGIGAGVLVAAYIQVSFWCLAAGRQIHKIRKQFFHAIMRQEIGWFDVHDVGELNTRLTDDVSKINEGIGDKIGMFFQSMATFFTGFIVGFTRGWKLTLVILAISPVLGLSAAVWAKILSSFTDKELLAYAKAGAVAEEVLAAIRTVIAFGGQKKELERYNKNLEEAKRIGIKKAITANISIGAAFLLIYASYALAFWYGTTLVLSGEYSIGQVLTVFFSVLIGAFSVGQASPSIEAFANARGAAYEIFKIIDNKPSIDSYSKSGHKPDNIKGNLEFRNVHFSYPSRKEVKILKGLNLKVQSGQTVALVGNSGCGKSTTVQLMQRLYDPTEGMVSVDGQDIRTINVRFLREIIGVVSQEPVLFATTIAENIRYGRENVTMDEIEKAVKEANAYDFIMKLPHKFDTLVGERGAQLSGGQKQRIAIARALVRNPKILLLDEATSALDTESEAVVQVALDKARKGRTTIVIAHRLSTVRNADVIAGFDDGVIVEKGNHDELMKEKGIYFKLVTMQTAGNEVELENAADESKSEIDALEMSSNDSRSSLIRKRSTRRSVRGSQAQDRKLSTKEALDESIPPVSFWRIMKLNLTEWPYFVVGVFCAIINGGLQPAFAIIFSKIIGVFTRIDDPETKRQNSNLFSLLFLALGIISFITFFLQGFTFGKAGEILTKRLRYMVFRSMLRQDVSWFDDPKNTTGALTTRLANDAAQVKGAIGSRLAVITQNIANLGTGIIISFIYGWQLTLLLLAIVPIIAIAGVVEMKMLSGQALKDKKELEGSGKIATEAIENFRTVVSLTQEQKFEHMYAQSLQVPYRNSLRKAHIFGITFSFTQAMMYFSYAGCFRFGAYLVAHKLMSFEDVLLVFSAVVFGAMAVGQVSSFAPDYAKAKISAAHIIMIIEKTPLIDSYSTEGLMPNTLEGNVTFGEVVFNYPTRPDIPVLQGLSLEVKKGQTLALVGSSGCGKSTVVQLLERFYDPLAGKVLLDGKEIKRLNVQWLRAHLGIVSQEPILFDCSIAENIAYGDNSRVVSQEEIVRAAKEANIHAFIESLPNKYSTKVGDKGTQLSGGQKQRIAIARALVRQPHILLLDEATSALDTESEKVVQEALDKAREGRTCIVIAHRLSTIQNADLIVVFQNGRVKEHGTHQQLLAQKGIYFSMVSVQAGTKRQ

| SMILES | Activity [1] | Flu intensity [2] | Activity [3] | Activity [4] | IC50 [5] [µM] | Activity [6] | Activity [7] | Flu intensity [8] | Ratio EC50 [9] | Activity [10] | IC50 [11] [µM] | inhibition (INH) [12] | Flu intensity [13] | Activity [14] | Activity [15] | Activity [16] [%] | Activity [17] | EC50 [18] [µM] | logP [19] |
| --- | --- | --- | --- | --- | --- | --- | --- | --- | --- | --- | --- | --- | --- | --- | --- | --- | --- | --- | --- |
| C=C1CC[C@H]2[C@@H](/C=C(\C)C(=O)[C@@]3(O)C[C@H](C)[C@H](OC(=O)CC)[C@@H]3[C@H]1OC(=O)Cc1cccc3ccccc13)C2(C)C | 138.5 | 204.6 | 143.5 | 100.9 | 75.7 | 101.2 | 137.9 | 167.8 | 28.6 | 235.8 | 9.73 | Dose-dependent effect | 149.4 | 188.2 | 94.8 | 14.4 | 131.4 |  |  |
| C=C1CC[C@H]2[C@@H](/C=C(\C)C(=O)[C@@]3(O)C[C@H](C)[C@H](OC(=O)c4ccccc4)[C@@H]3[C@H]1OC(=O)c1ccccc1)C2(C)C | 146.8 | 204.8 | 215.4 | 102 | 63.8 | 104.4 | 144.5 | 204.8 | 34.4 | 196.8 | 13.2 |  | 197.5 | 215.4 | 102.7 | 23.9 | 148.1 |  |  |
| C=C1CC[C@H]2[C@@H]([C@@H]3O[C@]4(C[C@H](C)[C@H](OC(C)=O)[C@@H]4[C@H]1OC(C)=O)C(=O)[C@H]3C)C2(C)C |  |  |  |  | > 100 |  |  |  | 10.7 |  | 12.7 |  |  |  |  | 13 |  | 3.23 | 3.4 |
| C=C1CC[C@H]2[C@@H](/C=C(\C)C(=O)[C@@]3(O)C[C@H](C)[C@H](O)[C@@H]3[C@H]1OC(=O)Cc1cccc3ccccc13)C2(C)C | 134.9 | 182.1 | 131.1 | 94.2 | 33.7 | 102.2 | 148.5 | 168.1 | 16 | 205.9 | 10.5 |  | 141.1 | 196.8 | 96.3 | 15.5 | 138.7 |  |  |
| C=C1CC[C@H]2[C@@H]([C@@H]3O[C@]4(C[C@H](C)[C@H](OC(=O)/C=C/c5ccccc5)[C@@H]4[C@H]1OC(=O)/C=C/c1ccccc1)C(=O)[C@H]3C)C2(C)C |  |  |  |  | > 100 |  |  |  | 3.6 |  | 64.2 |  |  |  |  | 2.1 |  | 9.68 |  |
| COc1ccc(CCN(C)CCCC(C#N)(c2ccc(OC)c(OC)c2)C(C)C)cc1OC (stereo unspecified) |  | 170 |  | 92.2 |  |  |  |  | 7.1 | 157.1 |  |  |  |  |  | 8.4 | 137.4 |  |  |
